In ChEMBL document CHEMBL2396573, “Synthesis and evaluation of 8-amino-[1,2,4]triazolo[4,3-a]pyridin-3(2H)-one derivatives as glycogen synthase kinase-3 (GSK-3) inhibitors” (Bioorg Med Chem Lett, 2013):

Key:
[1] = molecular target: Glycogen synthase kinase-3 (Homo sapiens, UniProt P49840+P49841); experiment: Inhibition of recombinant human GSK3 using YRRAAVPPSPSLSRHSSPHQ(pS)EDEEE as substrate preincubated for 10 mins followed by [33P-gamma]-ATP addition measured after 30 mins by liquid scintillation counting analysis; format: protein assay
How it was run: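 Reaction started with 1 µM ATP […] 33P-γ-ATP, run 30 min at 30 °C, and stopped with 3% phosphoric acid. Product captured on P81 paper and read by scintillation counting. IC50 is the mean of triplicates.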

[2] = Inhibition of GSK3 in rat […] cells assessed as reduction in glucose production after overnight incubation by fluorescence assay; format: cell-based
How it was run: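 Rat hepatoma H4IIE cells grown in DMEM + 10% FBS, 2 mM L-glutamine and penicillin–streptomycin at 37 °C, 5% CO2, and passaged at 75% confluence. Plated at 100,000 cells/well, attached ~3 h, then PBS-washed and held overnight in glucose- and serum-free DMEM with 20 mM lactate and 2 mM pyruvate. Compounds, diluted in this medium, added overnight. Glucose in medium read with Amplex Red/glucose oxidase (30 min, dark; ex 560/em 615 nm); mean of triplicates.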

Compound	IC50 [1]	EC50 [2]
Nc1cccn2c(=O)[nH]nc12	> 50 µM	
Cc1cc(NCCCc2ccc(C)nc2)c2n[nH]c(=O)n2c1.Cl	0.309 µM	1.25 µM
Cc1cc(NCCCc2ccnc(Cl)c2)c2n[nH]c(=O)n2c1.Cl	0.774 µM	12.1 µM
Cc1cc(NCCCN2CCNCC2)c2n[nH]c(=O)n2c1.Cl	> 50 µM	
Cl.O=c1[nH]nc2c(NCCCc3ccnc(Cl)c3)cc(Cl)cn12	0.199 µM	2.63 µM
Cc1cc(NCCCc2ccccn2)c2n[nH]c(=O)n2c1.Cl	1.2 µM	21.1 µM
Cc1ccc(CCCNc2cc(Cl)cn3c(=O)[nH]nc23)cn1.Cl	0.342 µM	2.74 µM
Cc1cc(CCCNc2cc(Cl)cn3c(=O)[nH]nc23)ccn1.Cl	0.818 µM	7.03 µM
COc1ccc(OCCNc2cc(C)cn3c(=O)[nH]nc23)cc1	7.01 µM	
Cl.Nc1cc(CCCNc2cc(Cl)cn3c(=O)[nH]nc23)ccn1	0.249 µM	2.36 µM
COc1cccc(CCCNc2cc(Cl)cn3c(=O)[nH]nc23)c1	0.19 µM	2.71 µM
